According to ChEMBL document CHEMBL1153726, “Synthesis and anticancer activity of sclerophytin-inspired hydroisobenzofurans” (Bioorg Med Chem Lett, 2009):

Assay: Antitumor activity against human KB3 cells after 96 hrs by MTT assay
Assay type: functional, cell-based
Conditions: KB3, 96 h
Summary of the method: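 Human KB-3 carcinoma cells exposed to increasing compound concentrations; viability read by MTT colorimetric assay after 96 h. Values are means of triplicate assays, expressed relative to untreated controls.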

Row | Structure (SMILES) | IC50 [µM]
1 | C=C(C)[C@H]1CC=C(C)[C@@]2(O)[C@@H]1[C@H](c1ccccc1Br)O[C@@H]2C(=O)O | > 100
2 | C=C(C)[C@H]1CC=C(C)C2=CO[C@@H](c3ccccc3Br)[C@@H]21 | 4
3 | C=C(C)[C@H]1CC=C(C)[C@H]2[C@@H]1[C@H](c1ccccc1Br)O[C@@H]2C(=O)OCC | > 100
4 | C=C(C)[C@H]1CC=C(C)[C@@]2(O)[C@@H]1[C@H](c1ccccc1Br)O[C@@H]2C(=O)OCC1CC1 | 50
